We go through 26 molecules from ChEMBL document CHEMBL1130079, “Non-peptide RGD surrogates which mimic a Gly-Asp beta-turn: potent antagonists of platelet glycoprotein IIb-IIIa” (J Med Chem, 1997).

The term IC50 denotes the concentration at which inhibition is half-maximal. Low values mean inhibition by little substance, high ones a need for much substance.

Assay [1] has as its target Integrin alpha-IIb/beta-3 (Homo sapiens, UniProt P05106+P08514). As to the kind of experiment: Concentration required to reduce binding of fibrinogen to purified Fibrinogen Receptor by 50% using ELISA. It is filed as protein-complex assay. An outline of the steps: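 ELISA of fibrinogen binding to immobilized purified human platelet GPIIb-IIIa; biotinylated fibrinogen detected with alkaline phosphatase-labeled goat antibiotin and p-nitrophenol phosphate substrate; IC50 as inhibition of fibrinogen binding.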

Assay [2] is filed under the species Homo sapiens. The assay is described as follows: Ability to block Glycoprotein IIb-IIIa was measured by inhibiting ADP induced human platelet aggregation (5 uM). It is filed as functional.

Chain of Integrin alpha-IIb/beta-3 (P05106 27-788 limits assumed): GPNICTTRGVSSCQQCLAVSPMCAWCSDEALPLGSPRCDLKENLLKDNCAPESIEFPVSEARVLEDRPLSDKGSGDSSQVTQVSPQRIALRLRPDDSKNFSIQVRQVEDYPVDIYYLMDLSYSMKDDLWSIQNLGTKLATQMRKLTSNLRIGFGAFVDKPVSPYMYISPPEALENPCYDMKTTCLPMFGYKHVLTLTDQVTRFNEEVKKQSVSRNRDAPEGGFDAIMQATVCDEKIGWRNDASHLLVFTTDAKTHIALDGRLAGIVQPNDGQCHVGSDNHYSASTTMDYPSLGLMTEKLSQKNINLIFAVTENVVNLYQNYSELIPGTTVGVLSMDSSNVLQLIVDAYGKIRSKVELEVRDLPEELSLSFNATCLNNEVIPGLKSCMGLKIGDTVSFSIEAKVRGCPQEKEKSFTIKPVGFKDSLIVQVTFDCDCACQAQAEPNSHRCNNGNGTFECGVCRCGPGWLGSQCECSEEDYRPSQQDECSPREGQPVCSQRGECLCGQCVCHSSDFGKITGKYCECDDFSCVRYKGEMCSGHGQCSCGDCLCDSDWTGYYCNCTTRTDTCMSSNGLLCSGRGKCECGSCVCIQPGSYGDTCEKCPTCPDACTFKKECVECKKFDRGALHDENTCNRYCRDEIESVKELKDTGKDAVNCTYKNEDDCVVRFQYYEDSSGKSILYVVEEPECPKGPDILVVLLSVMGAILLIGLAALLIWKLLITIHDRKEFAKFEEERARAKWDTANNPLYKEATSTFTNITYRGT
Chain of Integrin alpha-IIb/beta-3 (P08514 32-887 limits assumed): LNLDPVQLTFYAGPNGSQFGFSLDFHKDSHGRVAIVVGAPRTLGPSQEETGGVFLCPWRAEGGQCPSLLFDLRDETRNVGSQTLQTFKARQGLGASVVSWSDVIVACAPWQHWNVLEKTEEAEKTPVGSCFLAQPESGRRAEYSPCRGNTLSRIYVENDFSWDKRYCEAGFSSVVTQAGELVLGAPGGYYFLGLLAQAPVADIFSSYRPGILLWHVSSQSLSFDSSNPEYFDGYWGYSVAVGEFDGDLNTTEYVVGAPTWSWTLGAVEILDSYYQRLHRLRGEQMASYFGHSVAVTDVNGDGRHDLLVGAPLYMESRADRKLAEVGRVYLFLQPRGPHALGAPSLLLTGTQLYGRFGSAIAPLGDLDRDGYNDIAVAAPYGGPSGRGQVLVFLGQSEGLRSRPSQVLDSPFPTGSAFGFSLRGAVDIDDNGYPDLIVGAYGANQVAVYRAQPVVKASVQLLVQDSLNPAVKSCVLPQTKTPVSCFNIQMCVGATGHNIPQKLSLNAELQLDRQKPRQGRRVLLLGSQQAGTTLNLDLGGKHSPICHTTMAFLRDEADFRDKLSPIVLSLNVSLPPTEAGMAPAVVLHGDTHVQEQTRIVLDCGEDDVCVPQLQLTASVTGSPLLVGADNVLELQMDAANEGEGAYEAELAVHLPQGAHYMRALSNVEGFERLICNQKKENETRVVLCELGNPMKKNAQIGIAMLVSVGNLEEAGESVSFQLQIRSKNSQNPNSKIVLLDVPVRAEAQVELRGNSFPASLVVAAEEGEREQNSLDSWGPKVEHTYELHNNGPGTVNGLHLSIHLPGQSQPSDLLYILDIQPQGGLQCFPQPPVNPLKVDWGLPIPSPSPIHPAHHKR
Chain of Integrin alpha-IIb/beta-3 (P08514 891-1039 limits assumed): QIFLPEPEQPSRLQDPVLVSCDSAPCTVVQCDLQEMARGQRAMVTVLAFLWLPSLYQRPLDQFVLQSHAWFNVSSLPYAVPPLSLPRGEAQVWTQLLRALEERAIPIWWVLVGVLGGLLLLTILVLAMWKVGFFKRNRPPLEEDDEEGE

In assay [1], `O=C(O)CN1CCc2cc(OCCC3CCNCC3)ccc2C1=O` yielded an IC50 of 11 µM.

For the molecule `N=C(N)c1ccc(/C=C\c2ccc3c(c2)CCN(CC(=O)O)C3=O)cc1`, the IC50 in assay [2] is 5.7 µM; in assay [1], 0.29 µM.

In turn, `O=C(O)CN1CCc2cc(OCCCC3CCNCC3)ccc2C1=O` returned a half-inhibitory concentration (IC50) in assay [1] of 6 µM.

`N=C(N)c1ccc(COc2ccc3c(c2)C(=O)N(CC(=O)O)CC3)cc1` returned an IC50 in assay [1] of 4 µM.

On to `NCCCCCOc1ccc2c(c1)CCN(CC(=O)O)C2=O`, for which the IC50 in assay [1] stood at 28 µM.

The molecule `N=C(N)c1ccc(COc2ccc3c(c2)CCN(CC(=O)O)C3=O)cc1` had an IC50 in assay [2] of 30 µM.

Take `NCc1ccc(COc2ccc3c(c2)CCN(CC(=O)O)C3=O)cc1`: the IC50 in assay [1] was found to be 12 µM.

For the molecule `N=C(N)NCCCCCCOc1ccc2c(c1)CCN(CC(=O)O)C2=O`, the half-inhibitory concentration (IC50) in assay [1] is 12 µM.

In turn, `NCCCOc1ccc2c(c1)CCN(CC(=O)O)C2=O` displayed a 50% inhibitory concentration (IC50) in assay [1] of 48 µM.

Regarding `NCCCCOc1ccc2c(c1)CCN(CC(=O)O)C2=O`, in assay [1], the IC50 was determined as 18 µM.

On to `N=C(N)NCc1ccc(COc2ccc3c(c2)CCN(CC(=O)O)C3=O)cc1`, for which the concentration for half-maximal inhibition (IC50) in assay [1] came out at 4 µM.

Take `N=C(N)c1ccc(C#Cc2ccc3c(c2)CCN(CC(=O)O)C3=O)cc1`: the IC50 in assay [2] stood at 0.52 µM; in assay [1] it was 0.033 µM.

In the case of `NCCCCCCOc1ccc2c(c1)CCN(CC(=O)O)C2=O`, the IC50 in assay [1] was 19 µM.

As to `N=C(N)NCCCOc1ccc2c(c1)CCN(CC(=O)O)C2=O`, in assay [1], the IC50 came out at 44 µM.

In assay [1], `N=C(N)c1ccc(CCOc2ccc3c(c2)CCN(CC(=O)O)C3=O)cc1` displayed an IC50 of 6 µM.

In the case of `N=C(N)c1ccc(NC(=O)c2ccc3c(c2)CCN(CC(=O)O)C3=O)cc1`, the results for the IC50 in assay [2] and in assay [1] were 0.56 µM and 0.076 µM, respectively.

In assay [1], `N=C(N)NCCCOc1ccc2c(c1)C(=O)N(CC(=O)O)CC2` came in with an IC50 of less than 100 µM.

As to `N=C(N)NCc1cccc(COc2ccc3c(c2)CCN(CC(=O)O)C3=O)c1`, in assay [1], the IC50 was 14 µM.

As for `N=C(N)NCCCCOc1ccc2c(c1)CCN(CC(=O)O)C2=O`, the 50% inhibitory concentration (IC50) in assay [1] was 10 µM. This IC50 and that of the molecule before are within 1.5-fold of each other.

In assay [2], `N=C(N)c1ccc(CCc2ccc3c(c2)CCN(CC(=O)O)C3=O)cc1` had a half-maximal inhibitory concentration (IC50) of 1.2 µM. This counts as single-digit micromolar.

With `N=C(N)c1ccc(C(=O)Nc2ccc3c(c2)CCN(CC(=O)O)C3=O)cc1`, the values for the 50% inhibitory concentration (IC50) in assay [2] and in assay [1] were 0.09 µM and 0.003 µM, respectively.

As for `N=C(N)NCCCCOc1ccc2c(c1)C(=O)N(CC(=O)O)CC2`, in assay [1], the concentration for half-maximal inhibition (IC50) was found to be 46 µM.

In the case of `O=C(O)CN1CCc2cc(OCCCCC3CCNCC3)ccc2C1=O`, the IC50 in assay [2] came out at 9.8 µM; in assay [1], 1.8 µM.

With `O=C(O)CN1CCc2cc(OCC3CCNCC3)ccc2C1=O`, the 50% inhibitory concentration (IC50) in assay [1] came out at 55 µM.

Take `NCc1cccc(COc2ccc3c(c2)CCN(CC(=O)O)C3=O)c1`: the 50% inhibitory concentration (IC50) in assay [1] is 77 µM.

In the case of `N=C(N)c1ccc(/C=C/c2ccc3c(c2)CCN(CC(=O)O)C3=O)cc1`, the IC50 in assay [2] turned out to be 0.34 µM; in assay [1], 0.048 µM.
